Positions of bridges follow the written chain, without caps; N, C: chain ends. Residues, ends and D or L forms follow the SMILES beside them.
Columns and labels:
[1] = target: Sodium channel protein type 5 subunit alpha (Homo sapiens, UniProt Q14524); test: Inhibition of human Nav1.5 expressed in HEK293 cells assessed as inward peak current by ion-works quattro patch clamp electrophysiology method; type: cell-based
Procedure, shortened: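 Stable HEK293 line expressing human NaV1.5, recorded by population patch clamp on the IonWorks Quattro.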

[2] = target: Sodium channel protein type 9 subunit alpha (Homo sapiens, UniProt Q15858); test: Inhibition of human Nav1.7 expressed in HEK293 cells assessed as inward peak current by ion-works quattro patch clamp electrophysiology method; type: cell-based
Sequence of Sodium channel protein type 9 subunit alpha (Q15858 whole entry): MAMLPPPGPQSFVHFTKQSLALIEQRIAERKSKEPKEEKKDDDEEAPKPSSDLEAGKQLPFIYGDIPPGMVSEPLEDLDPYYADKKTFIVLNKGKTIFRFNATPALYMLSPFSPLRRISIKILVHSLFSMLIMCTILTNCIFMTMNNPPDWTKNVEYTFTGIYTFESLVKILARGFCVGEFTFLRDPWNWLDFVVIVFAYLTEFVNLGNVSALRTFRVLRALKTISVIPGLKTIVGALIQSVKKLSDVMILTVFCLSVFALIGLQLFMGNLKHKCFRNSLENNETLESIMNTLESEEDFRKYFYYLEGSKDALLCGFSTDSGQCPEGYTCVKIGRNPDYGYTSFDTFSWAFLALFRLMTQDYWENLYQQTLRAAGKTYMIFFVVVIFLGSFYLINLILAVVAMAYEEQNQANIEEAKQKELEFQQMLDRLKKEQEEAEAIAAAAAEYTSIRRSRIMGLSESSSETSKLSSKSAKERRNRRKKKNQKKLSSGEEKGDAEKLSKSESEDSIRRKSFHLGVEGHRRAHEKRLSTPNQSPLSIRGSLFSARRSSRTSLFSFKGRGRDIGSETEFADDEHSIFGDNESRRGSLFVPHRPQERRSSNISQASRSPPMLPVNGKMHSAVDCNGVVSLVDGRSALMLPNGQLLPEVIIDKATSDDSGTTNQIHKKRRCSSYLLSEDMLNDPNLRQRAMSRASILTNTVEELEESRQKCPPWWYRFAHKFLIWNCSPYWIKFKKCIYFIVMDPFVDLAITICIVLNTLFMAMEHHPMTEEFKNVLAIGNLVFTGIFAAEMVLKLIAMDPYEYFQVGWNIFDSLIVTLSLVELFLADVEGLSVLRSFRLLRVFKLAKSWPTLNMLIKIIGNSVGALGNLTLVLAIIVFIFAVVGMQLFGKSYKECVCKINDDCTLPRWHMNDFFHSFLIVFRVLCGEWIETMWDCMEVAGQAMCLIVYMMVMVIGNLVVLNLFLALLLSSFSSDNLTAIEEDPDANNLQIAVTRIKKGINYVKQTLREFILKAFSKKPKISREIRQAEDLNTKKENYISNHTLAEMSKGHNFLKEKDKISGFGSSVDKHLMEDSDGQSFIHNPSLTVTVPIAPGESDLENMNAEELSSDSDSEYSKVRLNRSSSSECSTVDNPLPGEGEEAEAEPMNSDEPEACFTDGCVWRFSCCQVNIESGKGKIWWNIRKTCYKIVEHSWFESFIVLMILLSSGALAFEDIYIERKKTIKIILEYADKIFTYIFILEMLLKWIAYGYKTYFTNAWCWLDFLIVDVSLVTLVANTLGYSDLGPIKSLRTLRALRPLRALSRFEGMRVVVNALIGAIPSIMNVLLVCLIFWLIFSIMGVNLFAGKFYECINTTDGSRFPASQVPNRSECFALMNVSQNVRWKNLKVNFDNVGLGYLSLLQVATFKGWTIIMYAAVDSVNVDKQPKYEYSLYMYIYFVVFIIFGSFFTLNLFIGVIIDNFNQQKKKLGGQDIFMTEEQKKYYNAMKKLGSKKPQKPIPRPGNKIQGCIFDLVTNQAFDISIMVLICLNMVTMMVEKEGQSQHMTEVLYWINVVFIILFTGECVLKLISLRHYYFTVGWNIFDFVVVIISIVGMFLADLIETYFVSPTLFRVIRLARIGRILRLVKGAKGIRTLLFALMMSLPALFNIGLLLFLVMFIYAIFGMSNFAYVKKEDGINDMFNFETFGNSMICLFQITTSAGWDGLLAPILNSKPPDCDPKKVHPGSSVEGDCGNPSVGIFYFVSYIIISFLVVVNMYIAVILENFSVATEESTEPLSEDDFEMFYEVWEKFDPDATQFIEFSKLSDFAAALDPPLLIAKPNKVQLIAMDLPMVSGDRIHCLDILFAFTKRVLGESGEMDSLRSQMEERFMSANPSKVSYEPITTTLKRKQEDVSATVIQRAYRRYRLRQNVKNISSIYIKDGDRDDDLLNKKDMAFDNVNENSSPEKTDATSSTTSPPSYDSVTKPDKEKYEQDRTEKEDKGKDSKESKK

Sequence of Sodium channel protein type 5 subunit alpha (Q14524 whole entry): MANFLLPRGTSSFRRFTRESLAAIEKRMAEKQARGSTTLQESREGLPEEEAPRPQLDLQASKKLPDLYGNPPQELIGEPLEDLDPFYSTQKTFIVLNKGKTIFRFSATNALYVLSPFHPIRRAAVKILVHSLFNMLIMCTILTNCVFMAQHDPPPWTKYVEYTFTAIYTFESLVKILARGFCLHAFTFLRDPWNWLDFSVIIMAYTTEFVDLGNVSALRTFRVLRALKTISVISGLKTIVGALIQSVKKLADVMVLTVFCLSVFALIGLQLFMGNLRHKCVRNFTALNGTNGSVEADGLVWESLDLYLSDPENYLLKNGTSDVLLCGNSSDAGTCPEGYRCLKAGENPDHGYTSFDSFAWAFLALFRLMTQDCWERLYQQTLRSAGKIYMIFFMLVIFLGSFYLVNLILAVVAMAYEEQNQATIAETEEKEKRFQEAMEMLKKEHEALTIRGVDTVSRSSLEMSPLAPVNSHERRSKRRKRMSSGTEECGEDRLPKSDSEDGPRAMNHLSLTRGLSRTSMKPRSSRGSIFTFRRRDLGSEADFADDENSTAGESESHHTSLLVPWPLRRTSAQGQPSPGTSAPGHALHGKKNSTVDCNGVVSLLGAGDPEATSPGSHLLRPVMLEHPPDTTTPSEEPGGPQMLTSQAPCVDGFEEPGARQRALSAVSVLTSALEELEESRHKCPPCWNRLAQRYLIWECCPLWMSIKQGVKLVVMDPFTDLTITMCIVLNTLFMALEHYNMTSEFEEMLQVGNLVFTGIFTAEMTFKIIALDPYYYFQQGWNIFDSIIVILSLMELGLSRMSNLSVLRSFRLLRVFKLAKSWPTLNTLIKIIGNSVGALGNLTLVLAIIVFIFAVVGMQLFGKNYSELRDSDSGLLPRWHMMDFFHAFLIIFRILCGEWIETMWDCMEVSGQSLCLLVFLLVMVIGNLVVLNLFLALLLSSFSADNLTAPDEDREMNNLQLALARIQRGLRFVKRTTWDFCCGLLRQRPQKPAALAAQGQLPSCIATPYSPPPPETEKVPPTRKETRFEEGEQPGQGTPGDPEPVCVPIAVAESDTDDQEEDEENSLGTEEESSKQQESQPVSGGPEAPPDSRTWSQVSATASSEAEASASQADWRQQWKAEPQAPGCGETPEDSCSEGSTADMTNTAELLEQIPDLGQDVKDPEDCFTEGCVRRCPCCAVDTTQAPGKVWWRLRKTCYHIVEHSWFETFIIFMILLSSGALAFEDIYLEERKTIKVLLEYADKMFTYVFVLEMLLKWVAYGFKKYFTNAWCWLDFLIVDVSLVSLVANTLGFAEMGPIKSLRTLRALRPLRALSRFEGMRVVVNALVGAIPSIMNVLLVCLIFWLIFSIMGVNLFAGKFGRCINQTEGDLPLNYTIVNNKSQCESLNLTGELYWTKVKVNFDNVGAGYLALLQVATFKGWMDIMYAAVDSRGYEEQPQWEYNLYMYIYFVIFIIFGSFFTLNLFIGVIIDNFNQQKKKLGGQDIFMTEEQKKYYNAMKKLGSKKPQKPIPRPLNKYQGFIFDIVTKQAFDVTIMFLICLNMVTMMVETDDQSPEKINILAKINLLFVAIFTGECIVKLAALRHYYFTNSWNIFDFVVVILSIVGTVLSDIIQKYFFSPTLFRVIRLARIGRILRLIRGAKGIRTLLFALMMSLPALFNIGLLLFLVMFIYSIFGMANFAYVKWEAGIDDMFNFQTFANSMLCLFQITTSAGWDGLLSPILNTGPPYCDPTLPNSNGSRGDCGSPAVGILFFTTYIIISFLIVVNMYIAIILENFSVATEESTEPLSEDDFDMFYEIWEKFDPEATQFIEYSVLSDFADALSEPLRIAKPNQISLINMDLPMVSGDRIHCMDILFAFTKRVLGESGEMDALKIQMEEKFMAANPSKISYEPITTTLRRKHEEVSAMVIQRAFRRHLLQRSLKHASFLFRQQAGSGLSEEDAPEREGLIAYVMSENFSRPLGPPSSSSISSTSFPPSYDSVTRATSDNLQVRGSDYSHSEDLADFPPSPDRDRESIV

CC[C@H](C)[C@@H]1NC(=O)[C@@H]2CSSC[C@@H]3NC(=O)[C@H](C(C)C)NC(=O)[C@H](CC(C)C)NC(=O)[C@H](CC(N)=O)NC(=O)[C@@H]4CCCN4C(=O)[C@H](CCCNC(=N)N)NC(=O)[C@H](CSSC[C@H](NC(=O)[C@@H](N)CC(=O)O)C(=O)N[C@@H](CC(C)C)C(=O)NCC(=O)N[C@@H](Cc4c[nH]c5ccccc45)C(=O)N[C@@H](CCSC)C(=O)N[C@@H](CCCNC(=N)N)C(=O)N[C@@H](CCCCN)C(=O)N2)NC(=O)[C@H](CSSC[C@@H](C(=O)N[C@@H](CCCCN)C(=O)N[C@@H](Cc2ccc(O)cc2)C(=O)N[C@H](C(=O)N[C@@H](Cc2ccccc2)C(N)=O)C(C)C)NC(=O)[C@H](Cc2c[nH]c4ccccc24)NC(=O)[C@H](CCCCN)NC(=O)[C@H](Cc2cnc[nH]2)NC(=O)[C@H]([C@@H](C)O)NC(=O)[C@H](CCCNC(=N)N)NC(=O)[C@H](CO)NC3=O)NC(=O)[C@H](CCCCN)NC(=O)[C@H](CC(=O)O)NC(=O)[C@H](CC(N)=O)NC(=O)[C@H](CC(=O)O)NC(=O)[C@@H]2CCCN2C1=O (H-DCLGWMRKCIPDNDKCCRPNLVCSRTHKWCKYVF-NH2; disulfide 2-17, 9-23, 16-30)
IC50 [1]: > 5000 nM
IC50 [2]: 200 nM

CC[C@H](C)[C@@H]1NC(=O)[C@@H]2CSSC[C@@H]3NC(=O)[C@H](C(C)C)NC(=O)[C@H](CC(C)C)NC(=O)[C@H](CC(N)=O)NC(=O)[C@@H]4CCCN4C(=O)[C@H](CCCNC(=N)N)NC(=O)[C@H](CSSC[C@H](NC(=O)[C@@H](N)CC(=O)O)C(=O)N[C@@H](CC(C)C)C(=O)NCC(=O)N[C@@H](Cc4ccccc4)C(=O)N[C@@H](CCSC)C(=O)N[C@@H](CCCNC(=N)N)C(=O)N[C@@H](CCCCN)C(=O)N2)NC(=O)[C@H](CSSC[C@@H](C(=O)N[C@@H](CCCCN)C(=O)N[C@@H](Cc2ccc(O)cc2)C(=O)N[C@H](C(=O)N[C@@H](Cc2ccccc2)C(N)=O)C(C)C)NC(=O)[C@H](Cc2c[nH]c4ccccc24)NC(=O)[C@H](CCCNC(=N)N)NC(=O)[C@H](Cc2cnc[nH]2)NC(=O)[C@H]([C@@H](C)O)NC(=O)[C@H](CCCNC(=N)N)NC(=O)[C@H](CO)NC3=O)NC(=O)[C@H](CCCCN)NC(=O)[C@H](CC(=O)O)NC(=O)[C@H](CC(N)=O)NC(=O)[C@H](CC(=O)O)NC(=O)[C@@H]2CCCN2C1=O
IC50 [1]: > 5000 nM
IC50 [2]: 90 nM

CC[C@H](C)[C@@H]1NC(=O)[C@@H]2CSSC[C@@H]3NC(=O)[C@H](C(C)C)NC(=O)[C@H](CC(C)C)NC(=O)[C@H](CC(N)=O)NC(=O)[C@@H]4CCCN4C(=O)[C@H](CCCNC(=N)N)NC(=O)[C@H](CSSC[C@H](NC(=O)[C@@H](N)CC(=O)O)C(=O)N[C@@H](CC(C)C)C(=O)NCC(=O)N[C@@H](Cc4ccccc4)C(=O)N[C@@H](CCSC)C(=O)N[C@@H](CCCNC(=N)N)C(=O)N[C@@H](CCCCN)C(=O)N2)NC(=O)[C@H](CSSC[C@@H](C(=O)N[C@@H](CCCCN)C(=O)N[C@@H](Cc2ccc(O)cc2)C(=O)N[C@H](C(=O)N[C@@H](Cc2ccccc2)C(N)=O)C(C)C)NC(=O)[C@H](Cc2c[nH]c4ccccc24)NC(=O)[C@H](CCCCN)NC(=O)[C@H](CCCNC(=N)N)NC(=O)[C@H]([C@@H](C)O)NC(=O)[C@H](CCCNC(=N)N)NC(=O)[C@H](CO)NC3=O)NC(=O)[C@H](CCCCN)NC(=O)[C@H](CC(=O)O)NC(=O)[C@H](CC(N)=O)NC(=O)[C@H](CC(=O)O)NC(=O)[C@@H]2CCCN2C1=O (H-DCLGFMRKCIPDNDKCCRPNLVCSRTRKWCKYVF-NH2; disulfide 2-17, 9-23, 16-30)
IC50 [1]: > 5000 nM
IC50 [2]: 450 nM

CC[C@H](C)[C@@H]1NC(=O)[C@@H]2CSSC[C@@H]3NC(=O)[C@H](C(C)C)NC(=O)[C@H](CC(C)C)NC(=O)[C@H](CC(N)=O)NC(=O)[C@@H]4CCCN4C(=O)[C@H](CCCNC(=N)N)NC(=O)[C@H](CSSC[C@H](NC(=O)[C@@H](N)CC(=O)O)C(=O)N[C@@H](CC(C)C)C(=O)NCC(=O)N[C@@H](Cc4ccccc4)C(=O)N[C@@H](CCSC)C(=O)N[C@@H](CCCNC(=N)N)C(=O)N[C@@H](CCCCN)C(=O)N2)NC(=O)[C@H](CSSC[C@@H](C(=O)N[C@@H](CCCCN)C(=O)N[C@@H](Cc2ccc(O)cc2)C(=O)N[C@H](C(=O)N[C@@H](Cc2ccccc2)C(N)=O)C(C)C)NC(=O)[C@H](Cc2c[nH]c4ccccc24)NC(=O)[C@H](CCCCN)NC(=O)[C@H](Cc2cnc[nH]2)NC(=O)[C@H]([C@@H](C)O)NC(=O)[C@H](CCCNC(=N)N)NC(=O)[C@H](CCC(=O)O)NC3=O)NC(=O)[C@H](CCCCN)NC(=O)[C@H](CC(=O)O)NC(=O)[C@H](CC(N)=O)NC(=O)[C@H](CC(=O)O)NC(=O)[C@@H]2CCCN2C1=O (H-DCLGFMRKCIPDNDKCCRPNLVCERTHKWCKYVF-NH2; disulfide 2-17, 9-23, 16-30)
IC50 [1]: > 5000 nM
IC50 [2]: > 5000 nM

CC[C@H](C)[C@@H]1NC(=O)[C@@H]2CSSC[C@@H]3NC(=O)[C@H](C(C)C)NC(=O)[C@H](CC(C)C)NC(=O)[C@H](CC(N)=O)NC(=O)[C@@H]4CCCN4C(=O)[C@H](CCCNC(=N)N)NC(=O)[C@H](CSSC[C@H](NC(=O)[C@@H](N)CC(=O)O)C(=O)N[C@@H](CC(C)C)C(=O)NCC(=O)N[C@@H](Cc4ccccc4)C(=O)N[C@@H](CCSC)C(=O)N[C@@H](CCCNC(=N)N)C(=O)N[C@@H](CCCCN)C(=O)N2)NC(=O)[C@H](CSSC[C@@H](C(=O)N[C@@H](CCCCN)C(=O)N[C@@H](Cc2ccc(O)cc2)C(=O)N[C@H](C(=O)N[C@@H](Cc2ccccc2)C(N)=O)C(C)C)NC(=O)[C@H](Cc2c[nH]c4ccccc24)NC(=O)[C@H](CCCCN)NC(=O)[C@H](Cc2cnc[nH]2)NC(=O)[C@H]([C@@H](C)O)NC(=O)[C@H](CCCNC(=N)N)NC(=O)[C@H](CO)NC3=O)NC(=O)[C@H](CCCCN)NC(=O)[C@H](CC(=O)O)NC(=O)[C@H](CC(N)=O)NC(=O)[C@H](Cc2c[nH]c3ccccc23)NC(=O)[C@@H]2CCCN2C1=O (H-DCLGFMRKCIPWNDKCCRPNLVCSRTHKWCKYVF-NH2; disulfide 2-17, 9-23, 16-30)
IC50 [1]: > 5000 nM
IC50 [2]: 60 nM

CC[C@H](C)[C@@H]1NC(=O)[C@@H]2CSSC[C@@H]3NC(=O)[C@H](C(C)C)NC(=O)[C@H](CC(C)C)NC(=O)[C@H](CC(N)=O)NC(=O)[C@@H]4CCCN4C(=O)[C@H](CCCNC(=N)N)NC(=O)[C@H](CSSC[C@H](NC(=O)[C@@H](N)CC(=O)O)C(=O)N[C@@H](CC(C)C)C(=O)NCC(=O)N[C@@H](Cc4ccccc4)C(=O)N[C@@H](CCSC)C(=O)N[C@@H](CCCNC(=N)N)C(=O)N[C@@H](CCCCN)C(=O)N2)NC(=O)[C@H](CSSC[C@@H](C(=O)N[C@@H](CCCCN)C(=O)N[C@@H](Cc2ccc(O)cc2)C(=O)N[C@H](C(=O)N[C@@H](Cc2ccccc2)C(N)=O)C(C)C)NC(=O)[C@H](Cc2c[nH]c4ccccc24)NC(=O)[C@H](CCCCN)NC(=O)[C@H](Cc2cnc[nH]2)NC(=O)[C@H]([C@@H](C)O)NC(=O)[C@H](CCCNC(=N)N)NC(=O)[C@H](CO)NC3=O)NC(=O)[C@H](CCCCN)NC(=O)[C@H](CC(=O)O)NC(=O)[C@H](CC(N)=O)NC(=O)[C@H](CCC(=O)O)NC(=O)[C@@H]2CCCN2C1=O (H-DCLGFMRKCIPENDKCCRPNLVCSRTHKWCKYVF-NH2; disulfide 2-17, 9-23, 16-30)
IC50 [1]: > 5000 nM
IC50 [2]: 280 nM

CC[C@H](C)[C@@H]1NC(=O)[C@@H]2CSSC[C@@H]3NC(=O)[C@H](C(C)C)NC(=O)[C@H](CC(C)C)NC(=O)[C@H](CC(N)=O)NC(=O)[C@@H]4CCCN4C(=O)[C@H](CCCNC(=N)N)NC(=O)[C@H](CSSC[C@H](NC(=O)[C@@H](N)CC(=O)O)C(=O)N[C@@H](CC(C)C)C(=O)NCC(=O)N[C@@H](Cc4ccccc4)C(=O)N[C@@H](CCSC)C(=O)N[C@@H](CCCNC(=N)N)C(=O)N[C@@H](CCCCN)C(=O)N2)NC(=O)[C@H](CSSC[C@@H](C(=O)N[C@@H](CCCCN)C(=O)N[C@@H](Cc2ccc(O)cc2)C(=O)N[C@H](C(=O)N[C@@H](Cc2c[nH]c4ccccc24)C(N)=O)C(C)C)NC(=O)[C@H](Cc2c[nH]c4ccccc24)NC(=O)[C@H](CCCCN)NC(=O)[C@H](Cc2c[nH]cn2)NC(=O)[C@H]([C@@H](C)O)NC(=O)[C@H](CCCNC(=N)N)NC(=O)[C@H](CO)NC3=O)NC(=O)[C@H](CCCCN)NC(=O)[C@H](CC(=O)O)NC(=O)[C@H](CC(N)=O)NC(=O)[C@H](CC(=O)O)NC(=O)[C@@H]2CCCN2C1=O (H-DCLGFMRKCIPDNDKCCRPNLVCSRTHKWCKYVW-NH2; disulfide 2-17, 9-23, 16-30)
IC50 [1]: > 5000 nM
IC50 [2]: 270 nM

CC[C@H](C)[C@@H]1NC(=O)[C@@H]2CSSC[C@@H]3NC(=O)[C@H](C(C)C)NC(=O)[C@H](CC(C)C)NC(=O)[C@H](CC(N)=O)NC(=O)[C@@H]4CCCN4C(=O)[C@H](CCCNC(=N)N)NC(=O)[C@H](CSSC[C@H](NC(=O)[C@@H](N)CC(=O)O)C(=O)N[C@@H](CC(C)C)C(=O)NCC(=O)N[C@@H](Cc4ccccc4)C(=O)N[C@@H](CCSC)C(=O)N[C@@H](CCCNC(=N)N)C(=O)N[C@@H](CCCCN)C(=O)N2)NC(=O)[C@H](CSSC[C@@H](C(=O)N[C@@H](CCCCN)C(=O)N[C@@H](Cc2ccc(O)cc2)C(=O)N[C@H](C(=O)N[C@@H](Cc2ccccc2)C(N)=O)C(C)C)NC(=O)[C@H](Cc2c[nH]c4ccccc24)NC(=O)[C@H](CCCCN)NC(=O)[C@H](Cc2cnc[nH]2)NC(=O)[C@H]([C@@H](C)O)NC(=O)[C@H](CCCNC(=N)N)NC(=O)[C@H](CO)NC3=O)NC(=O)[C@H](CCCNC(=N)N)NC(=O)[C@H](CC(=O)O)NC(=O)[C@H](CC(N)=O)NC(=O)[C@H](CC(=O)O)NC(=O)[C@@H]2CCCN2C1=O (H-DCLGFMRKCIPDNDRCCRPNLVCSRTHKWCKYVF-NH2; disulfide 2-17, 9-23, 16-30)
IC50 [1]: > 5000 nM
IC50 [2]: 220 nM

Reference: ChEMBL document CHEMBL3797186, “Single Residue Substitutions That Confer Voltage-Gated Sodium Ion Channel Subtype Selectivity in the NaV1.7 Inhibitory Peptide GpTx-1” (J Med Chem, 2016)
